Published values gathered from unrelated publications.
Protocols differ between the studies behind these lines.
Target: Dual specificity protein kinase TTK (TTK, Homo sapiens, UniProt P33981)
Sequence (P33981 1-857, as in one of the studies): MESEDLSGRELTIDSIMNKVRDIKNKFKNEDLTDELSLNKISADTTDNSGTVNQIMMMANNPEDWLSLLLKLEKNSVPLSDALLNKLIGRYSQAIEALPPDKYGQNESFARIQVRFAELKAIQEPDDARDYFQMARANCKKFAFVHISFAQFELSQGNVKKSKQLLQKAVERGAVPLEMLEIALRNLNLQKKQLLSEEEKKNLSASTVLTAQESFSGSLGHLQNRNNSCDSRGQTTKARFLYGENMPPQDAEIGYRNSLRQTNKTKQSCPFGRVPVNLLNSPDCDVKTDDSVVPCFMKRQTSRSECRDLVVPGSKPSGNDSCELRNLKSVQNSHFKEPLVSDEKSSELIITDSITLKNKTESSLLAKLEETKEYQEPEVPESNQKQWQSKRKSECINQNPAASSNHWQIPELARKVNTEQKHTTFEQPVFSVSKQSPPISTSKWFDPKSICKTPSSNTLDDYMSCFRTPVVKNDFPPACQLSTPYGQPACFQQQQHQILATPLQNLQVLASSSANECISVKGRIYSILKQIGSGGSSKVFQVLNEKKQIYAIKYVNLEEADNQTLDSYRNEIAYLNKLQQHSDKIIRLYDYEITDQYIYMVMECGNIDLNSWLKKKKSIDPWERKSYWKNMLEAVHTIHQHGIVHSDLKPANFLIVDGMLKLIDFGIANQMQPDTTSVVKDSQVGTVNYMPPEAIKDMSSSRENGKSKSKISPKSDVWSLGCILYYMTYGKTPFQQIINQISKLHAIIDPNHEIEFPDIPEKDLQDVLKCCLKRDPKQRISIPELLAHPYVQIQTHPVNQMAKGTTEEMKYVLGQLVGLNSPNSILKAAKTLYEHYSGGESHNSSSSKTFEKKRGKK

COc1ccc2c(c1)O[C@H](c1ccc(OC)c(OC)c1)C[C@@H]2NC(=O)C1(c2ccc3c(c2)OC(F)(F)O3)CC1  remaining binding (cell-free assay, competition with immobilised ligand; 1 µM): 100%
C[C@H]1CCN(c2nccc(-c3cnn4ncccc34)n2)C1  remaining binding (binding; 1 µM): 34%
Nc1ncc2c(n1)-c1c([nH]c3ccc(C#CC4CC4)cc13)CCCC2  remaining binding (binding, competition with immobilised ligand; 1 µM): 100%
CCN1CCN(Cc2ccc(C(=O)Nc3ccc(C)c(Oc4ccc5c(c4)CC(=O)N5)c3)cc2C(F)(F)F)CC1  remaining binding (binding, competition with immobilised ligand; 1 µM): 100%
O=C(N[C@H]1CCCCC/C=C\C2C[C@@]2(C(=O)O)NC(=O)[C@@H]2C[C@@H](Oc3ccncc3)CN2C1=O)OC1CCCC1 (stereo partly drawn)  remaining binding (binding, competition with immobilised ligand; 1 µM): 79%
N[C@@H]1CCN(c2nccc(-c3cnn4ncccc34)n2)C1  remaining binding (binding; 1 µM): 100%
COc1cnc(Nc2cccc(S(N)(=O)=O)c2)nc1N1CCN(c2ccccc2)C(=O)C1  remaining binding (binding, competition with immobilised ligand; 1 µM): 77%
CN(C)c1nccc(-c2cnn3ncccc23)n1  remaining binding (binding; 1 µM): 100%
CCC(=O)N[C@H]1CC[C@@H](C(=O)N(C)c2ccc(-c3nc4ccccc4o3)cc2)C1  remaining binding (cell-free assay, competition with immobilised ligand; 1 µM): 100%
O=C(Nc1c[nH]nc1C(=O)NC1CCNCC1)c1cc(F)cc(F)c1  remaining binding (binding, competition with immobilised ligand; 1 µM): 100%
CN(C)c1nccc(-c2cnc3ncccn23)n1  remaining binding (binding; 1 µM): 74%
CO[C@@H](C)c1c(Nc2ccc([C@@H](N(C)C(=O)C3CCS(=O)(=O)CC3)C(F)(F)F)cc2)cnc2cc(Cl)nn12  remaining binding (cell-free assay, competition with immobilised ligand; 1 µM): 100%
O=C(c1ccc(Nc2ncc(Cl)c(-c3cc4ccccc4s3)n2)cc1)N1CCC(N2CCCC2)CC1  remaining binding (binding, competition with immobilised ligand; 1 µM): 41%
COc1ncc2cc3ccccc3nc2c1C#N  remaining binding (cell-free assay, competition with immobilised ligand; 5 µM): 85%
Cc1cnc(Nc2ccc(C(=O)N3CCC(N4CCCC4)CC3)cc2)nc1-c1cc2ccccc2s1  remaining binding (binding, competition with immobilised ligand; 1 µM): 26%
c1cnn2ncc(-c3ccnc(N4CCC45COC5)n3)c2c1  remaining binding (binding; 1 µM): 61%
N#CC1(c2ccccn2)CCN(Cc2cc(C(=O)N3CCCC3)c(=O)n3ccccc23)CC1  remaining binding (cell-free assay, competition with immobilised ligand; 1 µM): 98%
C=CC(=O)N1CCC(C(=O)NCC(=O)N2CCN(c3nc(-c4cnc(N)nc4C(F)F)nc(N4CCOCC4)n3)CC2)CC1  remaining binding (binding, competition with immobilised ligand; 1 µM): 92%
O=C(NCCCN1CCOCC1)c1ccc(Nc2ncc(Cl)c(-c3ccc(Cl)s3)n2)cc1  remaining binding (binding, competition with immobilised ligand; 1 µM): 58%
CCCCN(CCCC)C(=O)CN1C[C@H](c2cc(OC)c3c(c2)OCO3)[C@@H](C(=O)O)[C@@H]1CC(C)(C)CCC  remaining binding (cell-free assay, competition with immobilised ligand; 1 µM): 100%
C[C@@H](c1ccc(-n2cnc3c(N)ncnc32)cc1)N1CCc2nn(C)c(Cc3ccccc3)c2C1=O  remaining binding (binding, competition with immobilised ligand; 0.1 µM): 85%
